Data taken from paper PMC9597438 (Journal of Ginseng Research, 2022).

How the values were obtained:
[1] = tested on: HIF-1α transcriptional activity in Hep3B cells; experiment: HRE luciferase reporter assay; format: cell-based, human
How it was run: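 Hep3B cells at 60–80% confluence were transfected with an HRE-luciferase plasmid (legend adds pRL-CMV) using Lipofectamine 2000 for 24 h. They were reseeded at 5×10^4/well for 24 h, then treated under hypoxia (1% O₂, 5% CO₂, 94% N₂, 37 °C) at final 0.3–30 µM, triplicate wells. Treatment ran 12–16 h per methods, 24 h per legend. Cells were lysed 1 h and luminescence read.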

[2] = tested on: VEGF protein expression in HeLa cells; experiment: Western blotting of VEGF in HeLa cells; format: cell-based, human; settings: hypoxia, 12 h
How it was run: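 After 12 h incubation under normoxia or hypoxia (1% O₂) at the indicated concentrations, HeLa cell protein was quantified by BCA and separated by SDS-PAGE onto PVDF. Blots were blocked in 5% milk and probed for VEGF overnight at 4 °C, then secondary 2 h, with chemiluminescent detection. Three independent experiments.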

HeLa cells [3] = experiment: EdU labeling and immunofluorescence; format: cell-based, human; settings: HeLa cells, 3, 10, 30 μM, 12 h
How it was run: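 HeLa cells (5×10^4/well) were plated for 24 h and treated with 3, 10 or 30 µM for 12 h. EdU was pulsed for 1 h. Cells were fixed in 4% paraformaldehyde for 30 min, permeabilised in 0.5% Triton X-100 for 10 min and reacted in 1× Apollo cocktail for 30 min. Nuclei were counterstained with Hoechst 33342 and imaged by fluorescence microscopy.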

Hep3B cells = experiment: Cytotoxic; format: cell-based, human; settings: 24 h, concentrations as high as 30 μM
How it was run: (§1)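 Hep3B cells in DMEM/10% FBS (5×10^4/well) adhered for 12 h under normoxia. They were exposed for 24 h to final 0.3, 1, 3, 10 and 30 µM, triplicate wells per level. MTT was added for 4 h in the dark, formazan was dissolved in DMSO with 10 min shaking, and absorbance was read at 492 nm. Mean ± SD, n = 3.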

[4] = tested on: Bcl-2 expression in HeLa cells; experiment: Western blotting of Bcl-2 in HeLa cells; format: cell-based, human; settings: HeLa cells, 3, 10, 30 μM, 12 h, vs control group
How it was run: (§2)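 HeLa cells were treated with or without 3, 10 or 30 µM for 12 h. Whole-cell extracts were separated by SDS-PAGE, transferred to PVDF and blocked in 5% nonfat milk. Blots were probed overnight at 4 °C for the named protein (Bax, Bcl-2, MMP-9 or cleaved caspase-3), then secondary for 2 h, with chemiluminescent detection. Three independent experiments.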

[5] = tested on: HIF-1α protein expression in HeLa cells; experiment: Western blotting of HIF-1α in HeLa cells; format: cell-based, human; settings: 1% O2, 12 h, 3, 10, 30 μM, nuclear extract
How it was run: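 HeLa cells were held 12 h under normoxia or hypoxia (1% O₂) with 3, 10 or 30 µM. Nuclear extracts were quantified by BCA, and 30 µg per lane was resolved by SDS-PAGE and transferred to PVDF. Membranes were blocked in 5% nonfat milk, probed with anti-HIF-1α overnight at 4 °C, then secondary for 2 h, and detected by chemiluminescence. Three independent experiments.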

HeLa cells [6] = experiment: Transwell invasion assay; format: cell-based, human; settings: HeLa cells, 3, 10, 30 μM, vs control
How it was run: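 Matrigel-coated Transwell inserts were loaded with HeLa cells pretreated with or without 3, 10 or 30 µM, in serum-free DMEM in the upper chamber; the legend gives 12 h exposure. The lower chamber held DMEM with 10% FBS. After 24 h invasion at 37 °C, cells on the lower side were fixed in 4% paraformaldehyde, stained with 0.1% crystal violet and photographed at 200×.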

[7] = tested on: HIF-1β expression in HeLa cells; experiment: Western blotting of HIF-1β in HeLa cells; format: cell-based, human; settings: hypoxia, 12 h, whole-cell lysates
How it was run: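 HeLa cells were held 12 h under normoxia or hypoxia (1% O₂) at the indicated concentrations. Whole-cell lysates were run on SDS-PAGE, transferred to PVDF and blocked in 5% milk. Anti-HIF-1β ran overnight at 4 °C, secondary 2 h, chemiluminescent detection. Three independent experiments.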

[8] = tested on: HeLa cervical cancer xenograft; experiment: In vivo antitumor activity, HeLa cervical cancer xenograft; design: species or system athymic Nu/Nu nude mice; settings: nude mice with HeLa tumors, ip, vs control, p < 0.001
HeLa cells [9] = experiment: Cell migration assay; format: cell-based, human; settings: 3, 10, 30 μM, 12 h, vs control group
How it was run: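 Scratch assay: HeLa cells (1×10^5/well) adhered for 24 h, were scratched with a sterile pipette tip, washed three times in PBS and switched to serum-free medium. Cells got 3, 10 or 30 µM for 12 h. The same fields were imaged at 200×, and migration was scored as final versus initial gap width.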

[10] = tested on: Bax expression in HeLa cells; experiment: Western blotting of Bax in HeLa cells; format: cell-based, human; settings: HeLa cells, 3, 10, 30 μM, 12 h, vs control group
How it was run: as §2

HeLa cells [11] = experiment: Colony formation assay; format: cell-based, human; settings: HeLa cells, 3, 10, 30 μM, 10 days
How it was run: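 HeLa cells (1×10^3/well, 6-well) were plated for 12 h and given fresh medium with 3, 10 or 30 µM. They grew 10 days until colonies were visible, then were fixed in 10% formaldehyde, stained with 1% crystal violet, washed in PBS and air-dried.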

[12] = tested on: nuclear accumulation of HIF-1α in HeLa cells; experiment: Immunofluorescence staining of HIF-1α; format: cell-based, human; settings: 1% O2, 12 h, 30 μM
How it was run: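 HeLa cells (1×10^4/well) adhered for 24 h and were held under normoxia or hypoxia (1% O₂) for 12 h with or without 30 µM. Processing: 4% paraformaldehyde at room temperature for 30 min, 0.2% Triton X-100, 5% BSA block for 30 min. Anti-HIF-1α ran overnight at 4 °C, secondary 30 min at room temperature, DAPI 30 min. Imaged by fluorescence microscopy at 400×.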

HeLa cells [13] = experiment: Apoptosis assay; format: cell-based, human
How it was run: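 HeLa cells (5×10^5/well) adhered for 24 h, then were exposed to 3, 10 or 30 µM for 24 h per methods; the legend gives 12 h under hypoxia. Cells were washed twice in PBS and taken into binding buffer (10 mM HEPES pH 7.4, 140 mM NaCl, 2.5 mM CaCl₂). They were stained with Annexin V-FITC and 2 µg/mL propidium iodide, 15 min, 37 °C, dark, then read by flow cytometry.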

[14] = tested on: MMP-9 expression in HeLa cells; experiment: Western blotting of MMP-9 in HeLa cells; format: cell-based, human; settings: 10 μM, 12 h
How it was run: as §2

[15] = tested on: cleaved caspase-3 expression in HeLa cells; experiment: Western blotting of cleaved caspase-3 in HeLa cells; format: cell-based, human; settings: HeLa cells, 3, 10, 30 μM, 12 h, concentration-dependent
How it was run: as §2

Cytotoxic = format: cell-based, human; settings: human, Hep3B cells
How it was run: as §1

SMILES | transcriptional activity of HIF-1α (HRE-mediated reporter gene expression) ([1]; hypoxia (1% oxygen), from 0.3 μM upward) | efficacy (HIF-1α transcription inhibition) relative to 20(R)-panaxotriol ([1]; ratio of IC50 values) | VEGF protein expression levels [2] | number of EdU-positive cells (HeLa cells [3]) | cell viability (MTT) (Hep3B cells) | levels of Bcl-2 [4] | HIF-1α protein content [5] | number of tumor cells that crossed the transwell chamber (invasion) (HeLa cells [6]) | expression level of HIF-1β [7] | tumor volume [8] | migration of HeLa cells (scratch assay) (HeLa cells [9]) | expression levels of Bax [10] | colony formation of cells (HeLa cells [11]) | HIF-1α expression in the nucleus [12] | percentage of total apoptotic (early and late) cells (HeLa cells [13]; 3 μM) | percentage of total apoptotic (early and late) cells (HeLa cells [13]; 10 μM) | percentage of total apoptotic (early and late) cells (HeLa cells [13]; 30 μM) | expression levels of MMP-9 [14] | expression levels of cleaved caspase-3 [15] | IC50 at 24 h (Cytotoxic)
CC(C)(C)OC(=O)NCC(=O)OC1CCC2(C)C(C(O)CC3(C)C2CC(O)C2C(C4(C)CCCC(C)(C)O4)CCC23C)C1(C)C (centres unmarked) [A11, 6,12-dihydroxy-4,4,8,10,14-pentamethyl-17-(2,6,6-trimethyltetrahydro-2H-pyran-2-yl)hexadecahydro-1H-cyclopenta[a]phenanthren-3-yl (tert-butoxycarbonyl)glycinate] | dose-dependent inhibited | more than 100 times | dose-dependent decrease | concentration-dependently suppressed | no adverse effects on cell viability | decreased | dose-dependently reduced | significantly reduced | almost no influence | significantly inhibit | decreased | increased | apparently inhibited | not detected | 5.2% | 14.0% | 24.2% | significantly reduced | significantly increased | 
CC1(C)CCCC(C)(C2CCC3(C)C2C(O)CC2C4(C)CCC(OC(=O)[C@@H](N)Cc5c[nH]c6ccccc56)C(C)(C)C4C(O)CC23C)O1 (some centres unmarked) [A13, 6,12-dihydroxy-4,4,8,10,14-pentamethyl-17-(2,6,6-trimethyltetrahydro-2H-pyran-2-yl)hexadecahydro-1H-cyclopenta[a]phenanthren-3-yl tryptophanate] |  |  |  |  |  |  |  |  |  |  |  |  |  |  |  |  |  |  |  | 6.99 µM
